Laboratory results published in ChEMBL document CHEMBL5055621, “Synthesis and Characterization of the Novel Rodent-Active and CNS-Penetrant P2X7 Receptor Antagonist Lu AF27139” (J Med Chem, 2021).

Experiments:
[1] = Efflux ratio of permeability across basolateral to apical side over apical to basolateral side in MDCK2-MDR1 cells; format: ADME, cell-based, Canis lupus familiaris; conditions: dog, MDCK-MDR1
In short: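 MDR1-MDCK monolayers; permeability measured in both A-to-B and B-to-A directions, in triplicate. Efflux ratio taken as B:A over A:B permeation.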

[2] = Apparent permeability across apical to basolateral side in MDCK-MDR1 cells by LC-MS/MS analysis; conditions: dog
P2X purinoceptor 7 [3] = target: T1, P2X purinoceptor 7 (Mus musculus, UniProt Q9Z1M0); assay: Antagonist activity at mouse P2X7 receptor expressed in HEK293 cells assessed as inhibition of BzATP-induced calcium-flux measured after 60 mins by FLIPR analysis; format: cell-based
T1 sequence (Q9Z1M0 whole entry): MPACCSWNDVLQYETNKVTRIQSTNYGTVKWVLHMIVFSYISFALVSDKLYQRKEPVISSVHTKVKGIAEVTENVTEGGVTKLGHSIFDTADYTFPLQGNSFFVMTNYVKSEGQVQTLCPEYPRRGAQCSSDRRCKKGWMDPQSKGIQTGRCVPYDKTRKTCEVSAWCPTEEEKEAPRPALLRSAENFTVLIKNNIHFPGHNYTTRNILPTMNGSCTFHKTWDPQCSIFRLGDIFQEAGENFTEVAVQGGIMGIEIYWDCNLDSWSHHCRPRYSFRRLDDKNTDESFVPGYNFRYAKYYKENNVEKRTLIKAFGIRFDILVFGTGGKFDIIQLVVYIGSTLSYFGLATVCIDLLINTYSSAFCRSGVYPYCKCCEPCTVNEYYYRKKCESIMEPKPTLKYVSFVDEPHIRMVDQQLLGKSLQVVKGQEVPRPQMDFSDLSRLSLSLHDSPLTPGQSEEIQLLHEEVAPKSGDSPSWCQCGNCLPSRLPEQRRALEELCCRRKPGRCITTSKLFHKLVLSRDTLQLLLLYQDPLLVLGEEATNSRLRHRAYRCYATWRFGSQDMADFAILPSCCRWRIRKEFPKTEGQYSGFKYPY
In short: (§1)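 Stable rat or mouse P2X7 HEK293 cells in HBSS/20 mM HEPES/2.5 mM probenecid/0.05% BSA, pH 7.4, were loaded with Fluo-4 NW (37 °C 30 min, RT 30 min). After 30 min at RT, calcium fluorescence was read by FLIPR; n ≥ 3.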

in vitro [4] = conditions: rat, liver microsomes
P2X purinoceptor 7 [5] = target: T2, P2X purinoceptor 7 (Rattus norvegicus, UniProt Q64663); assay: Antagonist activity at rat P2X7 receptor expressed in HEK293 cells assessed as inhibition of BzATP-induced calcium-flux measured after 60 mins by FLIPR analysis; format: cell-based; in short: as §1
T2 sequence (Q64663 whole entry): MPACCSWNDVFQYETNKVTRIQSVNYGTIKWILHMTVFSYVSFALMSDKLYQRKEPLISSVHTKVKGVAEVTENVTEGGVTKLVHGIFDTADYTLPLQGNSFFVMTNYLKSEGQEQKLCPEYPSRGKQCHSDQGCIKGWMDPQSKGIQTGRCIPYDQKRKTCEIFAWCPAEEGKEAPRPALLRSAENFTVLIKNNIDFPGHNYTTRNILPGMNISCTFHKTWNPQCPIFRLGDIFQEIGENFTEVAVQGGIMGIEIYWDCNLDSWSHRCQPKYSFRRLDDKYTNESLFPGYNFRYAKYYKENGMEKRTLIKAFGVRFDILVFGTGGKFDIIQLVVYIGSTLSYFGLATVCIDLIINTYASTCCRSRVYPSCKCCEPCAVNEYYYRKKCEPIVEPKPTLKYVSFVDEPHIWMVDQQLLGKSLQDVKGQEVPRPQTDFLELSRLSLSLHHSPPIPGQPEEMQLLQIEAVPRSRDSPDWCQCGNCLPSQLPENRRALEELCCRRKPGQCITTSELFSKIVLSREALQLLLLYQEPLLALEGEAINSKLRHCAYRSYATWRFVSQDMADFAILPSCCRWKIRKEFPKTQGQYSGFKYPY

P2X purinoceptor 7 [6] = target: T3, P2X purinoceptor 7 (Homo sapiens, UniProt Q99572); assay: Antagonist activity at human P2X7 receptor expressed in HEK293 cells assessed as inhibition of BzATP-induced calcium-flux measured after 60 mins by FLIPR analysis; format: cell-based
T3 sequence (Q99572 whole entry): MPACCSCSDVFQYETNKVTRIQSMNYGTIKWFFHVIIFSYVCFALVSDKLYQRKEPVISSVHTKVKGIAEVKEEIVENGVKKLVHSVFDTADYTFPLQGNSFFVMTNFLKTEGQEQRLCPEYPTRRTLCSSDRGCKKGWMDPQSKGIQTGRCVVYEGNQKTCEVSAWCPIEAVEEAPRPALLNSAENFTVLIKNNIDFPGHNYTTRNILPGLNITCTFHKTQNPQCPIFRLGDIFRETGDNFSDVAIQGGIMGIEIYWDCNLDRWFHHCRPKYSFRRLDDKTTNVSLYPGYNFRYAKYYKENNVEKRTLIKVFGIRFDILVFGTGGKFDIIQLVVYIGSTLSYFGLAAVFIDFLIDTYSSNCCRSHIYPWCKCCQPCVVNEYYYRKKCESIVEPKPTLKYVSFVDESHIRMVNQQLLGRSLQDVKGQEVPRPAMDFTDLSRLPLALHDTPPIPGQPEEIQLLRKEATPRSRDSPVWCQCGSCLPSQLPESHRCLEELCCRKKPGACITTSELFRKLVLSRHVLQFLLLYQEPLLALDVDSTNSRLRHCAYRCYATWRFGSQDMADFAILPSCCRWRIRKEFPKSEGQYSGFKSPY

in vitro [7] = conditions: human, liver microsomes
P2X purinoceptor 7 [8] = target: T2, P2X purinoceptor 7; assay: Displacement of [3H]-A-804598 from rat P2X7 receptor expressed in HEK293 cell membrane by in vitro binding assay; format: cell membranes
P2X purinoceptor 7 [9] = target: T3, P2X purinoceptor 7; assay: Displacement of [3H]-A-804598 from human P2X7 receptor expressed in HEK293 cell membrane by in vitro binding assay; format: cell membranes
THP-1 = assay: Antiinflammatory activity against human THP-1 cells assessed as reduction in LPS and BzATP-induced IL-1beta release measured after 50 mins by microplate reader; format: functional, cell-based; conditions: THP-1, 50 min
In short: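 THP-1 cells were differentiated with IFN-γ 10 ng/mL for 48 h and primed with LPS (100 ng/mL final) for 3.5 h at 10k cells/well. Compound was added for 20 min, then BzATP (1 mM final) for 30 min at 37 °C. Supernatant IL-1β was read by human AlphaLISA.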

P2X purinoceptor 7 [10] = target: T1, P2X purinoceptor 7; assay: Displacement of [3H]-A-804598 from mouse P2X7 receptor expressed in HEK293 cell membrane by in vitro binding assay; format: cell membranes

efflux ratio [1]	Papp A:B [2] [nm/s]	IC50 (P2X purinoceptor 7 [3]) [µM]	CLint scaled at 1 h, 1 µM (in vitro [4]) [L/h/kg]	IC50 (P2X purinoceptor 7 [5]) [µM]	IC50 (P2X purinoceptor 7 [6]) [µM]	CLint scaled at 1 h, 1 µM (in vitro [7]) [L/h/kg]	Ki (P2X purinoceptor 7 [8]) [µM]	Ki (P2X purinoceptor 7 [9]) [µM]	IC50 (THP-1) [µM]	Ki (P2X purinoceptor 7 [10]) [µM]	SMILES
17	7	1.7	2.6	0.0044	0.0035	1.2	0.13	0.015			O=C(NCC12CC3CC(CC(C3)C1)C2)c1cc(CCCNCCCO)ccc1Cl [AZD9056]
	2	0.25			0.081			0.13			COc1ccc(CC(=O)NC(N/C(=N/C#N)Nc2cccc3ncccc23)C(C)(C)C)cc1OC (stereo not given)
	93		4.3	0.0061		1.4	0.0039		0.015		C[C@H](N/C(=N/C#N)Nc1cccc2ncccc12)c1ccccc1
0.77	400	0.3	25	0.071	0.057	4.5	0.016	0.0074	0.14	0.048	FC(F)(F)c1cccc(-c2nnnn2Cc2cccnc2)c1Cl
0.72	200	2.3	1	1.9	0.02	0.3	0.51	0.0057			CN1C(=O)CC[C@H]1C(=O)NCc1cccc(C(F)(F)F)c1Cl [GSK1482160]
	180	> 10	3.2	5.5		0.47	4.8				O=C(NCC1(O)CCC(F)(F)CC1)c1cc(-c2ncc(F)cn2)ccc1Cl
	6	0.66		0.47	0.00076						COC[C@H](O)Cn1c(=O)cnn(-c2ccc(Cl)c(C(=O)NCC3(O)CCCCCC3)c2)c1=O [CE-224535]
1.1	110	0.00065	26	0.0047	0.035	17	0.098				O=C(NCC1(N2CCN(c3ccccc3)CC2)CCOCC1)c1cccnc1Sc1ccccc1
0.83	250	0.32	5.1	0.26	0.0055	1.6		0.0056	0.027	0.1	O=C(Cc1cccc(C(F)(F)F)c1Cl)NC1COc2ncccc21 (stereo not given)
				0.095							O=C(NC[C@@H](c1ccc(Cl)cc1)N1CCOCC1)c1sc(-c2ncccn2)nc1C(F)(F)F
		2.9	46	0.91	2.1	1	0.2	0.068			Clc1cccc(-c2nnnn2Cc2cccnc2)c1Cl

SMILES	efflux ratio [1]	Papp A:B [2] [nm/s]	IC50 (P2X purinoceptor 7 [3]) [µM]	CLint scaled at 1 h, 1 µM (in vitro [4]) [L/h/kg]	IC50 (P2X purinoceptor 7 [5]) [µM]	IC50 (P2X purinoceptor 7 [6]) [µM]	CLint scaled at 1 h, 1 µM (in vitro [7]) [L/h/kg]	Ki (P2X purinoceptor 7 [8]) [µM]	Ki (P2X purinoceptor 7 [9]) [µM]	IC50 (THP-1) [µM]	Ki (P2X purinoceptor 7 [10]) [µM]
O=C(NCC1CCCCCC1)c1cn(CCO)c2ccccc12	0.7	59	0.24	32	1.5	0.072	53				
CN1CCc2c(cccc2C(=O)NCC2(N3CCN(c4ccccc4)CC3)CCCCC2)C1	1.1	2.5		12							
